These results are taken from ChEMBL document CHEMBL3045596, “Synthesis and herbicidal activity of 12-(aryloxyacyloxyimino)-1,15-pentadecanlactone derivatives” (J Agric Food Chem, 2009).

Values after ≈ are worked out from the molar mass of the structure shown.

What is called EC50 is the concentration at which the effect is half-maximal.

One test has as its system Triticum aestivum. The test is described as follows: Herbicidal activity against Triticum aestivum L. (wheat) assessed as plant dead at 25 to 32 degC measured after 7 days. Format: functional, organism-based. The conditions noted are these: 168 h. Summed up: (§1)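 Seedlings grown at 25-32 °C for about 7 days, then thinned to thirty plants per cup at the two-leaf stage. Emulsion (1 mL per cup) applied by Potter spray tower, after which plants were kept at 25-32 °C. Three replicates per concentration.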
For `O=C1CCCCCCCCCCC(=NOC(=O)COc2ccc(Cl)cc2Cl)CCCO1`, the concentration for a half-maximal effect (EC50) is 38.4 mg/L (≈ 81.3 µM).

A further test has as its system Cucumis sativus. Put plainly: Herbicidal activity against Cucumis sativus (cucumber) assessed as plant dead at 25 to 32 degC measured after 7 days. Format: functional, organism-based. The conditions noted are these: 168 h. The method in brief: as §1
On to `O=C1CCCCCCCCCCC(=NOC(=O)COc2ccc(Cl)cc2Cl)CCCO1`, for which the half-maximal effective concentration (EC50) was found to be 1.5 mg/L (≈ 3.18 µM).

The test system of the next test is Vigna radiata var. radiata. The test is described as follows: Herbicidal activity against Vigna radiata var. radiata assessed as plant dead at 25 to 32 degC measured after 7 days. The conditions noted are these: 168 h. The class given is functional, organism-based. The method in brief: as §1
On to `O=C1CCCCCCCCCCC(=NOC(=O)COc2ccc(Cl)cc2Cl)CCCO1`, for which the EC50 was found to be 2.8 mg/L (≈ 5.93 µM).

The test system of another test is Lolium arundinaceum. The test is described as follows: Herbicidal activity against Festuca arundinacea assessed as plant dead at 25 to 32 degC measured after 7 days. To be noted: L., 168 h. Format: functional, organism-based. Summed up:
as §1
For the compound `O=C1CCCCCCCCCCC(=NOC(=O)COc2ccc(Cl)cc2Cl)CCCO1`, the concentration for a half-maximal effect (EC50) came to 50.2 mg/L (≈ 106 µM).

The next test concerns Glycine max. The test is described as follows: Herbicidal activity against Glycine max (soybean) assessed as plant dead at 25 to 32 degC measured after 7 days. Format: functional, organism-based. To be noted: 168 h. The method in brief:
as §1
As for `O=C1CCCCCCCCCCC(=NOC(=O)COc2ccc(Cl)cc2Cl)CCCO1`, the concentration giving a half-maximal response (EC50) is 14.4 mg/L (≈ 30.5 µM).

The test system of the next test is Zea mays. The test is described as follows: Herbicidal activity against Zea mays (maize) assessed as plant dead at 25 to 32 degC measured after 7 days. The class given is functional, organism-based. To be noted: 168 h. The method in brief: as §1
For the compound `O=C1CCCCCCCCCCC(=NOC(=O)COc2ccc(Cl)cc2Cl)CCCO1`, the EC50 worked out at 0.3 mg/L (≈ 0.635 µM).

The subject of the next test is Oryza sativa. The test is described as follows: Herbicidal activity against Oryza sativa (rice) assessed as plant dead at 25 to 32 degC measured after 7 days. The class given is functional, organism-based. To be noted: 168 h. Summed up:
as §1
Take `O=C1CCCCCCCCCCC(=NOC(=O)COc2ccc(Cl)cc2Cl)CCCO1`: the EC50 was 2.5 mg/L (≈ 5.29 µM).

The subject of another test is Amaranthus tricolor. Put plainly: Herbicidal activity against Amaranthus tricolor assessed as plant dead at 25 to 32 degC measured after 7 days. Format: functional, organism-based. To be noted: 168 h. Summed up: as §1
Regarding `O=C1CCCCCCCCCC/C(=N\OC(=O)COc2ccc(Cl)cc2)CCCO1`, the EC50 was found to be 15.7 mg/L (≈ 35.8 µM).

As for `CC(Oc1ccc(Cl)cc1)C(=O)ON=C1CCCCCCCCCCC(=O)OCCC1` (stereo unspecified), the 50% effective concentration (EC50) is 17.8 mg/L (≈ 39.4 µM).

`Cc1cc(OCC(=O)ON=C2CCCCCCCCCCC(=O)OC(C)CC2)ccc1Cl` (stereo unspecified): the half-maximal effective concentration (EC50) amounted to 3.4 mg/L (≈ 7.3 µM).

On to `CC(Oc1ccccc1Cl)C(=O)ON=C1CCCCCCCCCCC(=O)OCCC1` (stereo unspecified), for which the EC50 was 18 mg/L (≈ 39.8 µM).

Regarding `Cc1cc(OC(C)C(=O)ON=C2CCCCCCCCCCC(=O)OCCC2)ccc1Cl` (stereo unspecified), the concentration for a half-maximal effect (EC50) worked out at 9.5 mg/L (≈ 20.4 µM).

Regarding `COC(=O)c1ccccc1S(=O)(=O)NC(=O)N(C)c1nc(C)nc(OC)n1` [TRIBENURON METHYL], the 50% effective concentration (EC50) was 22.4 mg/L (≈ 56.7 µM).

Regarding `Cc1cc(OC(C)(C)C(=O)ON=C2CCCCCCCCCCC(=O)OCCC2)ccc1Cl`, the EC50 came to 50.1 mg/L (≈ 104 µM).

Turning to `Cc1cc(Cl)ccc1OCC(=O)O/N=C1/CCCCCCCCCCC(=O)OCCC1`, the EC50 is 18.2 mg/L (≈ 40.3 µM).

On to `Cc1cccc(OCC(=O)ON=C2CCCCCCCCCCC(=O)OCCC2)c1C`, for which the EC50 came out at 52.4 mg/L (≈ 121 µM).

As for `O=C1CCCCCCCCCCC(=NOC(=O)COc2ccccc2Cl)CCCO1`, the EC50 is 30.6 mg/L (≈ 69.9 µM).

Regarding `O=C1CCCCCCCCCCC(=NOC(=O)COc2ccc(Cl)cc2)CCCO1`, the concentration for a half-maximal effect (EC50) was 18.2 mg/L (≈ 41.6 µM).

Take `CC(C)(Oc1ccc(Cl)cc1)C(=O)ON=C1CCCCCCCCCCC(=O)OCCC1`: the half-maximal effective concentration (EC50) was 46.5 mg/L (≈ 99.8 µM).

In the case of `CC1CCC(=NOC(=O)COc2ccc(Cl)cc2Cl)CCCCCCCCCCC(=O)O1` (stereo unspecified), the half-maximal effective concentration (EC50) amounted to 8.2 mg/L (≈ 16.9 µM).

`O=C1CCCCCCCCCCC(=NOC(=O)COc2ccc(Br)cc2Cl)CCCO1`: the EC50 amounted to 16.9 mg/L (≈ 32.7 µM).

Consider `O=C1CCCCCCCCCCC(=NOC(=O)COc2ccc(Cl)cc2Cl)CCCO1`, for which the EC50 was 7.7 mg/L (≈ 16.3 µM).

In the case of `O=C1CCCCCCCCCC/C(=N\OC(=O)COc2ccc(Br)cc2Cl)CCCO1`, the EC50 stood at 14.4 mg/L (≈ 27.9 µM).

In the case of `Cc1ccc(OC(C)C(=O)ON=C2CCCCCCCCCCC(=O)OCCC2)cc1` (stereo unspecified), the EC50 came out at 35.9 mg/L (≈ 83.2 µM).

For the compound `Cc1cc(Cl)ccc1OCC(=O)O/N=C1\CCCCCCCCCCC(=O)OCCC1`, the concentration for a half-maximal effect (EC50) came to 18.3 mg/L (≈ 40.5 µM).

With `CC1CCC(=NOC(=O)COc2ccc(Br)cc2Cl)CCCCCCCCCCC(=O)O1` (stereo unspecified), the 50% effective concentration (EC50) was determined as 14.4 mg/L (≈ 27.1 µM).

As to `Cc1cc(Cl)ccc1OCC(=O)ON=C1CCCCCCCCCCC(=O)OCCC1`, the half-maximal effective concentration (EC50) amounted to 19.6 mg/L (≈ 43.4 µM).

Take `Cc1cc(Cl)ccc1OCC(=O)ON=C1CCCCCCCCCCC(=O)OC(C)CC1` (stereo unspecified): the EC50 is 8 mg/L (≈ 17.2 µM).

`CC(Oc1cccc(Cl)c1)C(=O)ON=C1CCCCCCCCCCC(=O)OCCC1` (stereo unspecified): the EC50 is 25.1 mg/L (≈ 55.5 µM).

Consider `O=C(O)COc1ccc(Cl)cc1Cl` [2,4-DICHLOROPHENOXYACETIC ACID], for which the EC50 amounted to 117 mg/L (≈ 531 µM).

`COc1ccc(OCC(=O)ON=C2CCCCCCCCCCC(=O)OCCC2)cc1`: the concentration giving a half-maximal response (EC50) was 48.8 mg/L (≈ 113 µM).

With `Cc1ccc(OCC(=O)ON=C2CCCCCCCCCCC(=O)OCCC2)cc1`, the EC50 came out at 55.4 mg/L (≈ 133 µM).

As for `CC1CCC(=NOC(=O)COc2ccc(Cl)cc2)CCCCCCCCCCC(=O)O1` (stereo unspecified), the concentration giving a half-maximal response (EC50) is 12.4 mg/L (≈ 27.4 µM).

For `Cc1ccccc1OCC(=O)ON=C1CCCCCCCCCCC(=O)OCCC1`, the concentration for a half-maximal effect (EC50) is 117 mg/L (≈ 281 µM).

For the compound `O=C1CCCCCCCCCCC(=NOC(=O)COc2ccccc2)CCCO1`, the EC50 came out at 73.2 mg/L (≈ 181 µM).

As to `O=C1CCCCCCCCCCC(=NOC(=O)COc2cccc(Cl)c2)CCCO1`, the half-maximal effective concentration (EC50) is 23.8 mg/L (≈ 54.3 µM).

In the case of `CC1CCC(=NOC(=O)C(C)Oc2ccc(Cl)cc2)CCCCCCCCCCC(=O)O1` (stereo unspecified), the 50% effective concentration (EC50) was 4.8 mg/L (≈ 10.3 µM).

Regarding `O=C1CCCCCCCCCCC(=NOC(=O)COc2cccc([N+](=O)[O-])c2)CCCO1`, the EC50 came out at 80.9 mg/L (≈ 180 µM).

Regarding `O=C1CCCCCCCCCC/C(=N/OC(=O)COc2ccc(Br)cc2Cl)CCCO1`, the EC50 amounted to 14.7 mg/L (≈ 28.4 µM).

Take `O=C1CCCCCCCCCC/C(=N/OC(=O)COc2ccc(Cl)cc2)CCCO1`: the concentration for a half-maximal effect (EC50) turned out to be 16.3 mg/L (≈ 37.2 µM).

`CC(Oc1ccccc1)C(=O)ON=C1CCCCCCCCCCC(=O)OCCC1` (stereo unspecified): the EC50 is 22.4 mg/L (≈ 53.6 µM).

On to `Cc1ccc(OC(C)(C)C(=O)ON=C2CCCCCCCCCCC(=O)OCCC2)cc1`, for which the EC50 turned out to be 55.4 mg/L (≈ 124 µM).

On to `CC(C)(Oc1ccccc1)C(=O)ON=C1CCCCCCCCCCC(=O)OCCC1`, for which the concentration for a half-maximal effect (EC50) came to 34.6 mg/L (≈ 80.2 µM).

Consider `CC(Oc1ccc(Cl)cc1Cl)C(=O)ON=C1CCCCCCCCCCC(=O)OCCC1` (stereo unspecified), for which the EC50 turned out to be 13.5 mg/L (≈ 27.8 µM).

On to `Cc1ccc(OCC(=O)ON=C2CCCCCCCCCCC(=O)OCCC2)cc1C`, for which the EC50 amounted to 55.4 mg/L (≈ 128 µM).

On to `Cc1cccc(OC(C)C(=O)ON=C2CCCCCCCCCCC(=O)OCCC2)c1C` (stereo unspecified), for which the EC50 turned out to be 49.6 mg/L (≈ 111 µM).
